Test results published in ChEMBL document CHEMBL3739337, “Alkaloids with Different Carbon Units from Myrioneuron faberi” (J Nat Prod, 2015).

Key:
[1] = Therapeutic index, ratio of CC50 for human Huh7.5 cells to EC50 for chimeric HCV FL-J6/JFH/JC1 infected in human Huh7.5 cells; format: cell-based, Huh-7; details: read-out: Ratio CC50/EC50
[2] = Cytotoxicity against human Huh7.5 cells; format: cell-based, Huh-7
Outline: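 Huh7.5 human liver cells grown in DMEM with 10% inactivated fetal bovine serum and 1% penicillin–streptomycin at 37 °C, 5% CO2.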

[3] = test system: Hepatitis C virus; experiment: Antiviral activity against chimeric HCV FL-J6/JFH/JC1 infected in human Huh7.5 cells assessed as reduction of intracellular viral RNA level after 72 hrs by RT-PCR assay; format: functional, organism-based, Hepacivirus hominis; details: FL-J6/JFH/JC1, Huh-7, 72 h
Outline: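 Huh7.5 cells in DMEM with 10% inactivated FBS at 37 °C, 5% CO2, seeded at 3 × 10^4 cells/cm2. After 24 h they were infected (about 45 IU per cell) and given compound or solvent control at the same time. At 72 h, intracellular HCV RNA was measured against GAPDH by one-step RT-PCR (2ΔΔCT). EC50 was derived by the Reed and Muench method.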

SMILES	selectivity ratio [1]	CC50 [2] [µM]	EC50 [3] [µM]
O=C1CC[C@@H]2CCC[C@H]3CN4CCC[C@H](C[C@H]5CCCN6C[C@@H]7CCC[C@H]8CCC(=O)N([C@H]87)[C@H]56)[C@H]4N1[C@H]23	> 9.5	> 100	10.5
C1C[C@H]2CCCN3[C@H]2[C@@H](C1)CN1CCCC[C@@H]13	13	95.9	7.35
CCC[C@H](NC(=O)[C@@H]1[C@H]2CCC[C@H]2CN1C(=O)[C@@H](NC(=O)[C@@H](NC(=O)c1cnccn1)C1CCCCC1)C(C)(C)C)C(=O)C(=O)NC1CC1 [TELAPREVIR]	371	47.8	0.129
COC[C@@H]1CCCN2C[C@@H]3CCC[C@H]4CC(C=O)=CN([C@H]43)[C@@H]12	> 109	> 100	0.92
O=CC1=CN2[C@@H]3[C@@H](CCC[C@H]3CN3CCCC[C@@H]32)C1	> 30.6	> 100	3.27
O=C1CC[C@@H]2CCC[C@H]3CN4CCCC[C@H]4N1[C@H]23	> 3.3	> 100	30.6
